# Test results taken from ChEMBL document CHEMBL4765370, “Design, synthesis, and biological evaluation of aryl piperazines with potential as antidiabetic agents via the stimulation of glucose uptake and inhibition of NADH:ubiquinone oxidoreductase” (Eur J Med Chem, 2020).
# Key:
# [1] = AUClast in C57 Black mouse liver at 10 mg/kg, iv; type: ADME, organism-based; design: time 0 - last, route intravenous, dose 10 mg/kg
# Procedure, shortened: (§1)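 Male C57BL/6 mice were given a single 10 mg/kg dose either intravenously or orally. The oral and IV solutions were formulated in 10% DMSO, 10% cremaphor and 80% saline. Concentrations in plasma and in the tissues collected were determined after dosing, with n = 3 per route. Values are given as mean ± SEM.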
# [2] = AUCinfinity in C57 Black mouse muscle at 10 mg/kg, iv; type: ADME, organism-based, Muscle tissue; design: time infinity, route intravenous, dose 10 mg/kg; procedure, shortened: as §1
# [3] = Tmax in C57 Black mouse muscle at 10 mg/kg, iv; type: ADME, organism-based, Muscle tissue
# Procedure, shortened: (§2)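 Male C57BL/6 mice (n = 3) dosed at 10 mg/kg by IV or oral (PO) route. Dosing solutions were formulated in 10% DMSO, 10% cremaphor and 80% saline. Compound levels were measured in plasma and tissues over time, and values are given as mean ± SEM.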
# [4] = Half life in human microsomes at 1 uM up to 120 mins by HPLC/MS-MS analysis; type: ADME, Microsome
# [5] = AUCinfinity in C57 Black mouse liver at 10 mg/kg, iv; type: ADME, organism-based; design: route intravenous, time infinity, dose 10 mg/kg; procedure, shortened: as §1
# [6] = Tmax in C57 Black mouse liver at 10 mg/kg, iv; type: ADME, organism-based; procedure, shortened: as §2
# [7] = AUCall in C57 Black mouse liver at 10 mg/kg, po; type: ADME, organism-based; design: dose 10 mg/kg; procedure, shortened: as §1
# [8] = Half life in C57 Black mouse liver at 10 mg/kg, po; type: ADME, organism-based; procedure, shortened: as §2
# [9] = Volume of distribution in C57 Black mouse spleen at 10 mg/kg, iv; type: ADME, organism-based; procedure, shortened: as §2
# [10] = AUCinfinity in C57 Black mouse spleen at 10 mg/kg, iv; type: ADME, organism-based; design: time infinity, route intravenous, dose 10 mg/kg; procedure, shortened: as §1
# [11] = AUClast in C57 Black mouse spleen at 10 mg/kg, iv; type: ADME, organism-based; design: time 0 - last, route intravenous, dose 10 mg/kg; procedure, shortened: as §1
# [12] = Tmax in C57 Black mouse spleen at 10 mg/kg, iv; type: ADME, organism-based; procedure, shortened: as §2
# [13] = AUCinfinity in C57 Black mouse spleen at 10 mg/kg, po; type: ADME, organism-based; design: time infinity, route oral, dose 10 mg/kg; procedure, shortened: as §1
# [14] = AUCall in C57 Black mouse spleen at 10 mg/kg, po; type: ADME, organism-based; design: dose 10 mg/kg; procedure, shortened: as §1
# [15] = AUCinfinity in C57 Black mouse kidney at 10 mg/kg, po; type: ADME, organism-based; design: route oral, time infinity, dose 10 mg/kg; procedure, shortened: as §1
# [16] = Cmax in C57 Black mouse kidney at 10 mg/kg, po; type: ADME, organism-based; design: route oral, dose 10 mg/kg; procedure, shortened: as §1
# [17] = Half life in C57 Black mouse kidney at 10 mg/kg, po; type: ADME, organism-based; procedure, shortened: as §2
# [18] = Inhibition of NADH:ubiquinone oxidoreductase in rat liver mitochondria incubated for 3 mins
# [19] = Half life in mouse hepatocytes at 1 uM up to 120 mins by HPLC-MS/MS analysis; type: ADME, cell-based, Hepatocyte
# [20] = Protein binding mouse serum at 1 uM after 60 to 120 mins by HPLC-MS/MS analysis; type: ADME, cell-free; settings: time 60-120 min, read-out: PB (converted)
# [21] = Half life in human plasma at 1 uM after 60 to 120 mins by HPLC-MS/MS analysis; type: ADME, cell-free; settings: time 60-120 min
# Procedure, shortened: (§3)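 Buffer containing test compound at 1 µM was mixed with human or mouse blood plasma and incubated at 37 °C for 60–120 min. Parent compound remaining gave the plasma half-life and the percentage stable at 2 h.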
# [22] = Half life in mouse plasma at 1 uM after 60 to 120 mins by HPLC-MS/MS analysis; type: ADME, cell-free; settings: time 60-120 min; procedure, shortened: as §3
# [23] = Tmax in C57 Black mouse plasma at 10 mg/kg, po; type: ADME, organism-based; procedure, shortened: as §2
# [24] = AUCall in C57 Black mouse plasma at 10 mg/kg, po; type: ADME, organism-based; design: dose 10 mg/kg; procedure, shortened: as §1
# [25] = AUCinfinity in C57 Black mouse plasma at 10 mg/kg, po; type: ADME, organism-based; design: route oral, time infinity, dose 10 mg/kg; procedure, shortened: as §1
# [26] = Cmax in C57 Black mouse plasma at 10 mg/kg, iv; type: ADME, organism-based; design: route intravenous, dose 10 mg/kg; procedure, shortened: as §1
# [27] = AUClast in C57 Black mouse plasma at 10 mg/kg, iv; type: ADME, organism-based; design: route intravenous, time 0 - last, dose 10 mg/kg; procedure, shortened: as §1
# [28] = Cmax in C57 Black mouse brain at 10 mg/kg, po; type: ADME, organism-based; design: route oral, dose 10 mg/kg; procedure, shortened: as §1
# [29] = AUClast in C57 Black mouse brain at 10 mg/kg, po; type: ADME, organism-based; design: route oral, time 0 - last, dose 10 mg/kg; procedure, shortened: as §1
# [30] = AUCinfinity in C57 Black mouse brain at 10 mg/kg, po; type: ADME, organism-based; design: route oral, time infinity, dose 10 mg/kg; procedure, shortened: as §1
# [31] = Lipophilicity, logP of compound; type: physicochemical; settings: octanol/water
# [32] = Apparent permeability in MDCK-MDR1 cells at 10 uM after 30 mins by LC-MS/MS analysis; type: ADME, cell-based, Canis lupus familiaris; settings: dog
# Procedure, shortened: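 Test article was taken from a 10 mM DMSO stock and diluted in DMEM to a final 10 µM donor solution, with 10 µM propranolol as internal standard. It was applied to hMDR1-MDCK monolayers on filters. Transfer to the receiver compartment was measured over 30 min in both directions, apical-to-basolateral and basolateral-to-apical. Quantification was by LC-MS/MS, n = 3.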
# CYP1A2 = biological target: T1, CYP1A2 (Homo sapiens, UniProt P05177); assay: Inhibition of human CYP1A2 using fluorogenic substrate incubated for 60 mins in presence of NADPH by fluorescence assay relative to control; type: ADME; settings: probe fluorogenic substrate
# T1 sequence (P05177 whole entry): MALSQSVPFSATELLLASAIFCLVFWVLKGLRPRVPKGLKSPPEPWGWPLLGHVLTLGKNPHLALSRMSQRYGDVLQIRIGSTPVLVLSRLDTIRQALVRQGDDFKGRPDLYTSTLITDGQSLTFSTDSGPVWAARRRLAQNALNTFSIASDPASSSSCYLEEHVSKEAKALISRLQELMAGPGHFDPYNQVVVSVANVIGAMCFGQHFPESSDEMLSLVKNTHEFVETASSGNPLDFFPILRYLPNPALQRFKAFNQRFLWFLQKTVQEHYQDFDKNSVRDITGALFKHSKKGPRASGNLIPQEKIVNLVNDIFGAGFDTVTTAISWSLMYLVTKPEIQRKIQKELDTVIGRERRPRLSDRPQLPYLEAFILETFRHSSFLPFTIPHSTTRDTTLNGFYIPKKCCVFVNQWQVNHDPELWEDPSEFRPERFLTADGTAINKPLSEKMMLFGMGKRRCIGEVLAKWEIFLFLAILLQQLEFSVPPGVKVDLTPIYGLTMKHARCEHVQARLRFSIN
# Procedure, shortened: (§4)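 Baculosomes each expressing a single cDNA-derived human P450 isozyme were incubated with compound at 10 µM, a fluorogenic substrate and NADPH. Incubation was at 37 °C for at least 60 min before fluorescence was read, n = 3.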
# CYP2C19 = CYP2C19 (Homo sapiens, UniProt P33261); assay: Inhibition of human CYP2C19 using fluorogenic substrate incubated for 60 mins in presence of NADPH by fluorescence assay relative to control; type: ADME; settings: probe fluorogenic substrate; procedure, shortened: as §4
# CYP2C19, sequence (P33261 whole entry): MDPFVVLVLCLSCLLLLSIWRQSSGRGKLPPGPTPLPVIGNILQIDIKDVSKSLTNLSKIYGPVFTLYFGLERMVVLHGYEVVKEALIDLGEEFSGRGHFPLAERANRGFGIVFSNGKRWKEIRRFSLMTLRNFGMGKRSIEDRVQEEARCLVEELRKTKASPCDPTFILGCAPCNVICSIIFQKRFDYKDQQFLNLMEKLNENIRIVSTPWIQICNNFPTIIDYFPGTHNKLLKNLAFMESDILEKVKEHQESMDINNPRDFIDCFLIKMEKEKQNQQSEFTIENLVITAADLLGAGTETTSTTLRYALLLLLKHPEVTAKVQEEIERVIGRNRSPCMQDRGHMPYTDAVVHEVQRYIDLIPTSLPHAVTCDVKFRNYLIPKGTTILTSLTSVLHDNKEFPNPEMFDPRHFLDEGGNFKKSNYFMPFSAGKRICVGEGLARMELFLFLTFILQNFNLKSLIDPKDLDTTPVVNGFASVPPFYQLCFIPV
# CYP2D6 = CYP2D6 (Homo sapiens, UniProt P10635); assay: Inhibition of human CYP2D6 using fluorogenic substrate incubated for 60 mins in presence of NADPH by fluorescence assay relative to control; type: ADME; settings: probe fluorogenic substrate; procedure, shortened: as §4
# CYP2D6, sequence (P10635 whole entry): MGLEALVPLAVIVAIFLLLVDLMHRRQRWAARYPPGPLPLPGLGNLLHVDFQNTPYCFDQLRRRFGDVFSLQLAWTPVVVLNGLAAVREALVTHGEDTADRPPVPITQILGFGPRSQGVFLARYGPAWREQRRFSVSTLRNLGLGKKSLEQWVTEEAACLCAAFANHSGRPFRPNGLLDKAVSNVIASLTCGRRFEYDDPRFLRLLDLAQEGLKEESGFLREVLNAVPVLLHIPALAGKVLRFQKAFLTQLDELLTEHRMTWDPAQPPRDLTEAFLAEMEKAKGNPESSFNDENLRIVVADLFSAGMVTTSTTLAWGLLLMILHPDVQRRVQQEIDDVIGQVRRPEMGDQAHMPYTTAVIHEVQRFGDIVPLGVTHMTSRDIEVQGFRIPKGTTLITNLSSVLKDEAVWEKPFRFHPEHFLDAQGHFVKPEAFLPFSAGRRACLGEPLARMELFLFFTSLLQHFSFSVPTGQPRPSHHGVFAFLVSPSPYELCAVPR
# [33] = Stability in human plasma assessed as parent compound remaining at 1 uM after 2 hrs by HPC-MS/MS analysis; type: ADME, cell-free; settings: read-out: Stabilty; procedure, shortened: as §3
# [34] = Toxicity in C57BL/6 mouse at 10 mg/kg, iv or po; type: organism-based; settings: in vivo
smiles,measurement,setting,value
O=C(CCCc1cccs1)N1CCN(c2ccc(C(F)(F)F)cc2)CC1,AUC(0-t),[1],487 ng·h/mL
same,AUC(0-inf),[2],107 ng·h/mL
same,Tmax,[3],1.8 min
same,half-life at 1 µM,[4],12 min
same,AUC(0-inf),[5],531 ng·h/mL
same,Tmax,[6],1.8 min
same,AUC,[7],4050 ng·h/mL
same,half-life,[8],60 min
same,Vd,[9],3.19 L/kg
same,AUC(0-inf),[10],475 ng·h/mL
same,AUC(0-t),[11],463 ng·h/mL
same,Tmax,[12],1.8 min
same,AUC(0-inf),[13],1270 ng·h/mL
same,AUC,[14],1260 ng·h/mL
same,AUC(0-inf),[15],1280 ng·h/mL
same,Cmax,[16],1640 ng/mL
same,half-life,[17],34.2 min
same,IC50,[18],27 µM
same,half-life at 1 µM,[19],126 min
same,fraction unbound at 1 µM,[20],0.0052
same,half-life at 1 µM,[21],808 min
same,half-life at 1 µM,[22],327 min
same,Tmax,[23],15 min
same,AUC,[24],520 ng·h/mL
same,AUC(0-inf),[25],523 ng·h/mL
same,Cmax,[26],996 ng/mL
same,AUC(0-t),[27],240 ng·h/mL
same,Cmax,[28],1430 ng/mL
same,AUC(0-t),[29],763 ng·h/mL
same,AUC(0-inf),[30],774 ng·h/mL
same,logP,[31],4.79
same,"Papp at 0.5 h, 10 µM",[32],27.1 ×10⁻⁶ cm/s
same,inhibition at 1 h,CYP1A2,53.7%
same,inhibition at 1 h,CYP2C19,75.5%
same,inhibition at 1 h,CYP2D6,-2.7%
same,"remaining at 2 h, 1 µM",[33],80%
same,Activity,[34],Non-Toxic
